Experimental findings from ChEMBL document CHEMBL1121485, “Antiestrogens. Synthesis and evaluation of mammary tumor inhibiting activity of 1,1,2,2-tetraalkyl-1,2 -diphenylethanes” (1980) are described below.

What is called Inhibition is the relative decrease from the control value, in per cent. Lower therefore signals little suppression.

Assay [1] addresses T1, Estrogen receptor (Mus musculus) (UniProt O08537+P19785). Nature of the assay: Uterotrophic effect in mice as uterus dry weight(mg) compared to body weight(g) at 5 ug/day dose. The format is functional, tissue-based. In outline:
(§1)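 Mice aged 20 days at start, dosed sc once daily for 3 days (0.1 mL injections, arachis oil vehicle); vehicle-only control group. Killed 24 h after last dose; body weight recorded; uteri fixed in Bouin's solution 12 h, trimmed of connective tissue, washed with saturated alcoholic LiCl, dried 100 °C for 24 h, then weighed.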

Assay [2] concerns the target T1, Estrogen receptor (Mus musculus). Nature of the assay: Anti-uterotrophic effect in mice as uterus dry weight(mg) compared to body weight(g) at 5 ug/day dose. The format is functional, tissue-based. In outline:
as §1

For assay [3] the target is unchanged. In words: Anti-uterotrophic effect in mice as uterus dry weight(mg) compared to body weight(g) at 0 ug/day dose. Format: functional, tissue-based. The method in brief:
as §1

The species entered for assay [4] is Mus musculus. In words: Inhibition of estrone-stimulated uterine growth in mice at 25 ug.
In assay [5] the target is T1, Estrogen receptor (Mus musculus). Nature of the assay: Anti-uterotrophic effect in mice as uterus dry weight(mg) compared to body weight(g) at 25 ug/day dose. Format: functional, tissue-based. In outline:
as §1

Assay [6] is filed under the species Mus musculus. In words: Inhibition of estrone-stimulated uterine growth in mice at 5 ug.
Assay [7] concerns the target T2, Estrogen receptor (Bos taurus) (UniProt Q9XSB5+P49884). In words: Ratio of association constants for estradiol and compound in estrogen receptor binding assay. Format: protein assay.
The target of assay [8] is T1, Estrogen receptor (Mus musculus). In words: Uterotrophic effect in mice as uterus dry weight(mg) compared to body weight(g) at 500 ug/day dose. The format is functional, tissue-based. In outline:
as §1

The target is the same in assay [9]. Nature of the assay: Anti-uterotrophic effect in mice as uterus dry weight(mg) compared to body weight(g) at 100 ug/day dose. Format: functional, tissue-based. The method in brief:
as §1

Assay [10] is filed under the species Mus musculus. In words: Inhibition of estrone-stimulated uterine growth in mice at 50 ug.
For assay [11], the target named is T1, Estrogen receptor (Mus musculus). In words: Uterotrophic effect in mice as uterus dry weight(mg) compared to body weight(g) at 100 ug/day dose. The format is functional, tissue-based. The method in brief:
as §1

In assay [12] the target is T2, Estrogen receptor (Bos taurus). Nature of the assay: Association constant for Estrogen receptor. Format: protein assay.
The target of assay [13] is T1, Estrogen receptor (Mus musculus). Nature of the assay: Uterotrophic effect in mice as uterus dry weight(mg) compared to body weight(g) at 0 ug/day dose. Format: functional, tissue-based. In outline:
as §1

Assay [14] has the same target. In words: Uterotrophic effect in mice as uterus dry weight(mg) compared to body weight(g) at 25 ug/day dose. The format is functional, tissue-based. In outline:
as §1

The target in assay [15] is T2, Estrogen receptor (Bos taurus). In words: Relative binding affinity for Estrogen receptor compared to 17-beta-estradiol. Format: protein assay.
Assay [16] deals with T1, Estrogen receptor (Mus musculus). In words: Anti-uterotrophic effect in mice as uterus dry weight(mg) compared to body weight(g) at 50 ug/day dose. Format: functional, tissue-based. In outline:
as §1

The species entered for assay [17] is Mus musculus. Nature of the assay: Inhibition of estrone-stimulated uterine growth in mice at 100 ug.

T1 sequence (O08537 whole entry, looked up): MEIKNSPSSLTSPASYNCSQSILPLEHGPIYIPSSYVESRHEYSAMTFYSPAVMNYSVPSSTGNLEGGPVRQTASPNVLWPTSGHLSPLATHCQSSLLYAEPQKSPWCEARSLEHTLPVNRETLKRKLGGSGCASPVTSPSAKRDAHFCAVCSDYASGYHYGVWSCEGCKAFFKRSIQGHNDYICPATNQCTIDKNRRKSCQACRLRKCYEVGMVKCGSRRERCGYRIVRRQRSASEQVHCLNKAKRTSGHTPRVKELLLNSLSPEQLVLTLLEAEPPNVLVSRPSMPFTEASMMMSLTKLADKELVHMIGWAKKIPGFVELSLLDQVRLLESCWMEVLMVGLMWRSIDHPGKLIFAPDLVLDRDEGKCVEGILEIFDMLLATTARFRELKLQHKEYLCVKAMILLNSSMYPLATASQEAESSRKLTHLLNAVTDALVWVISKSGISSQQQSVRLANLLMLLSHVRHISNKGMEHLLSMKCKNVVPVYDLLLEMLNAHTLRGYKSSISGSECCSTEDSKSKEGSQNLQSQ
T1 sequence (P19785 whole entry, looked up): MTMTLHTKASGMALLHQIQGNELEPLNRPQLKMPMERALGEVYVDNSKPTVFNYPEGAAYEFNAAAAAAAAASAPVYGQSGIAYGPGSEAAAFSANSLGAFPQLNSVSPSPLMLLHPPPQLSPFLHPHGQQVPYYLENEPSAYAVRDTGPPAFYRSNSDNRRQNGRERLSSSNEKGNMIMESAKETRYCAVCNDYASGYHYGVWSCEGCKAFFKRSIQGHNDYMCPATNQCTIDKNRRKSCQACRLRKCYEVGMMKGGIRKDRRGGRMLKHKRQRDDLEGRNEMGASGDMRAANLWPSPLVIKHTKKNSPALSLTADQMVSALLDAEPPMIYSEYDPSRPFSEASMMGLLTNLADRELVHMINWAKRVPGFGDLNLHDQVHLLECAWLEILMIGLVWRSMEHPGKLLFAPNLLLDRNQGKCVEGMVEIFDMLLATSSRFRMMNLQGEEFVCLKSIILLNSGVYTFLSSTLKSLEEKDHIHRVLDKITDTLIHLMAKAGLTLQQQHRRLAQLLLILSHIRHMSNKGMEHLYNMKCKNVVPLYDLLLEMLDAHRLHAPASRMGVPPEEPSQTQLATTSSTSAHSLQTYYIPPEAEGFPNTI

As for `CC(C)(c1ccc(O)c(O)c1)C(C)(C)c1ccc(O)c(O)c1`, the Effect was found to be 9.7 in [1]; 38.6 in assay [2]; 15.7 in [3]; 35 in assay [5]; 12.5 in assay [8]; 28.4 in [9]. In addition, the Effect came out at 10 in [11], 9.6 in assay [13], 8.9 in [14] and 32.8 in [16]. Also, the Inhibition turned out to be 21.5% in the assay filed under Mus musculus [4], 6.8% in the assay filed under Mus musculus [6], 30.4% in the assay listed under Mus musculus [10] and 45.5% in the assay filed under Mus musculus [17]. In [7], the RAC worked out at 0.0056. For the same compound, the Ka in assay [12] was determined as 4e+07 M⁻¹. Moreover, the RA in assay [15] came to 0.006.
